Experimental data: ChEMBL document CHEMBL1139673, “Factor VIIa inhibitors: gaining selectivity within the trypsin family” (Bioorg Med Chem Lett, 2006)

How the values were obtained:
Coagulation factor VII = biological target: T1, Coagulation factor VII (Homo sapiens, UniProt P08709); experiment: Binding affinity to factor 7a
T1 sequence (P08709 whole entry): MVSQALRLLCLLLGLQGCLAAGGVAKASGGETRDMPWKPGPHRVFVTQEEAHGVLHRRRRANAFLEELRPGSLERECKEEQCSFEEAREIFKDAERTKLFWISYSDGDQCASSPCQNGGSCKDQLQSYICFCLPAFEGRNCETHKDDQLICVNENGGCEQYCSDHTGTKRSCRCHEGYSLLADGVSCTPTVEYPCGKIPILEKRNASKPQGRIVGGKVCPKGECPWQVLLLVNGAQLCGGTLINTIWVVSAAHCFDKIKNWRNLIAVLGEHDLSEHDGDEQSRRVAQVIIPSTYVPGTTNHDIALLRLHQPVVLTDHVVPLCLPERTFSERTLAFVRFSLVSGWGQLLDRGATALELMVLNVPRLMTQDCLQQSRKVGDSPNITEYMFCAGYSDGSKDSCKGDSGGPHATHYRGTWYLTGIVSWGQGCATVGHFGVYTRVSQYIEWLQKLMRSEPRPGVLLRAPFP

Homo sapiens = species: Homo sapiens; experiment: Selectivity for factor 7a versus trypsin
How it was run: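 Apparent Ki (Morrison tight-binding fit) from two chromogenic assays, both at room temperature with substrate at Km and A405 monitored over time. FVIIa: 7 nM factor VII with 11 nM recombinant soluble human tissue factor in Tris pH 7.4, NaCl, 5.0 mM CaCl2, 1.5 mM EDTA, Tween 20, 10% DMSO; CH3SO2-D-CHA-But-Arg-pNA 500 µM. Trypsin: 10 nM, same buffer without CaCl2; Tosyl-Gly-Pro-Lys-pNA 25 µM.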

Compound: N=C(N)c1ccc2[nH]c(-c3cc(C(CC(=O)O)C(=O)O)cc(-c4cc(Cl)cc(Cl)c4Cl)c3O)nc2c1 (stereo unspecified)
- Ki (Coagulation factor VII): 0.21 µM
- Selectivity ratio (Homo sapiens): 39

Compound: N=C(N)c1ccc2[nH]c(-c3cc(C(CC(=O)O)C(=O)O)cc(-c4cccc(CN)c4)c3O)nc2c1 (stereo unspecified)
- Ki (Coagulation factor VII): 0.78 µM
- Selectivity ratio (Homo sapiens): 18

Compound: N=C(N)c1ccc2nc(-c3cc(C(CC(=O)O)C(=O)O)cc(-c4cccc(CO)c4)c3O)[nH]c2c1 (stereo unspecified)
- Ki (Coagulation factor VII): 0.021 µM

Compound: CC(C)c1cccc(-c2cc(C(CC(=O)O)C(=O)O)cc(-c3nc4cc(C(=N)N)ccc4[nH]3)c2O)c1 (stereo unspecified)
- Selectivity ratio (Homo sapiens): 40

Compound: COc1ccc(-c2cc(C(CC(=O)O)C(=O)O)cc(-c3nc4cc(C(=N)N)ccc4[nH]3)c2O)cc1 (stereo unspecified)
- Ki (Coagulation factor VII): 2.25 µM
- Selectivity ratio (Homo sapiens): 1

Compound: N=C(N)c1ccc2[nH]c(-c3cc(C(CC(=O)O)C(=O)O)cc(-c4cccc(N)c4)c3O)nc2c1 (stereo unspecified)
- Ki (Coagulation factor VII): 0.036 µM
- Selectivity ratio (Homo sapiens): 250

Compound: Cc1cccc(-c2cc(C(CC(=O)O)C(=O)O)cc(-c3nc4cc(C(=N)N)ccc4[nH]3)c2O)c1 (stereo unspecified)
- Selectivity ratio (Homo sapiens): 108

Compound: N=C(N)c1ccc2nc(-c3cc(C(CC(=O)O)C(=O)O)cc(-c4cc(Cl)cc(Cl)c4)c3O)[nH]c2c1 (stereo unspecified)
- Ki (Coagulation factor VII): 0.027 µM

Compound: N=C(N)c1ccc2nc(-c3cc(C(CC(=O)O)C(=O)O)cc(-c4ccccc4[N+](=O)[O-])c3O)[nH]c2c1 (stereo unspecified)
- Ki (Coagulation factor VII): 0.022 µM

Compound: N=C(N)c1ccc2[nH]c(-c3cc(C(CC(=O)O)C(=O)O)cc(-c4cccc(O)c4)c3O)nc2c1 (stereo unspecified)
- Ki (Coagulation factor VII): 0.088 µM
- Selectivity ratio (Homo sapiens): 99

Compound: CC(C)(C)c1ccc(-c2cc(C(CC(=O)O)C(=O)O)cc(-c3nc4cc(C(=N)N)ccc4[nH]3)c2O)cc1 (stereo unspecified)
- Ki (Coagulation factor VII): 16 µM
- Selectivity ratio (Homo sapiens): 1

Compound: N=C(N)c1ccc2[nH]c(-c3cc(C(CC(=O)O)C(=O)O)cc(-c4ccccc4)c3O)nc2c1 (stereo unspecified)
- Ki (Coagulation factor VII): 0.074 µM
- Selectivity ratio (Homo sapiens): 91

Compound: N=C(N)c1ccc2[nH]c(-c3cc(C(CC(=O)O)C(=O)O)cc(-c4cc(Cl)cc(Cl)c4)c3O)nc2c1 (stereo unspecified)
- Selectivity ratio (Homo sapiens): 98

Compound: N=C(N)c1ccc2[nH]c(-c3cc(C(CC(=O)O)C(=O)O)cc(-c4ccccc4CS)c3O)nc2c1 (stereo unspecified)
- Ki (Coagulation factor VII): 0.064 µM
- Selectivity ratio (Homo sapiens): 103

Compound: Cc1ccccc1-c1cc(C(CC(=O)O)C(=O)O)cc(-c2nc3cc(C(=N)N)ccc3[nH]2)c1O (stereo unspecified)
- Ki (Coagulation factor VII): 0.5 µM
- Selectivity ratio (Homo sapiens): 16

Compound: N=C(N)c1ccc2[nH]c(-c3cc(C(CC(=O)O)C(=O)O)cc(-c4cccc(Cl)c4)c3O)nc2c1 (stereo unspecified)
- Ki (Coagulation factor VII): 0.066 µM
- Selectivity ratio (Homo sapiens): 59

Compound: N=C(N)c1ccc2nc(-c3cc(C(CC(=O)O)C(=O)O)cc(-c4cccc(Cl)c4Cl)c3O)[nH]c2c1 (stereo unspecified)
- Ki (Coagulation factor VII): 0.27 µM

Compound: N=C(N)c1ccc2[nH]c(-c3cc(C(CC(=O)O)C(=O)O)cc(-c4ccccc4CO)c3O)nc2c1 (stereo unspecified)
- Ki (Coagulation factor VII): 0.73 µM
- Selectivity ratio (Homo sapiens): 16

Compound: N=C(N)c1ccc2[nH]c(-c3cc(C(CC(=O)O)C(=O)O)cc(-c4ccc(F)c(Cl)c4)c3O)nc2c1 (stereo unspecified)
- Selectivity ratio (Homo sapiens): 34

Compound: N#Cc1ccc(O)c(-c2cc(C(CC(=O)O)C(=O)O)cc(-c3nc4cc(C(=N)N)ccc4[nH]3)c2O)c1 (stereo unspecified)
- Ki (Coagulation factor VII): 0.012 µM
- Selectivity ratio (Homo sapiens): 2960

Compound: N=C(N)c1ccc2[nH]c(-c3cc(C(CC(=O)O)C(=O)O)cc(-c4cccnc4)c3O)nc2c1 (stereo unspecified)
- Ki (Coagulation factor VII): 0.55 µM
- Selectivity ratio (Homo sapiens): 31

Compound: Cc1cccc(-c2cc(C(CC(=O)O)C(=O)O)cc(-c3nc4ccc(C(=N)N)cc4[nH]3)c2O)c1 (stereo unspecified)
- Ki (Coagulation factor VII): 0.038 µM

Compound: N=C(N)c1ccc2[nH]c(-c3cc(C(CC(=O)O)C(=O)O)cc(-c4ccccc4O)c3O)nc2c1 (stereo unspecified)
- Ki (Coagulation factor VII): 0.013 µM
- Selectivity ratio (Homo sapiens): 1080

Compound: N=C(N)c1ccc2[nH]c(-c3cc(C(CC(=O)O)C(=O)O)ccc3O)nc2c1 (stereo unspecified)
- Ki (Coagulation factor VII): 6.4 µM
- Selectivity ratio (Homo sapiens): 1

Compound: N#Cc1cccc(-c2cc(C(CC(=O)O)C(=O)O)cc(-c3nc4cc(C(=N)N)ccc4[nH]3)c2O)c1 (stereo unspecified)
- Ki (Coagulation factor VII): 0.077 µM
- Selectivity ratio (Homo sapiens): 71

Compound: N=C(N)c1ccc2[nH]c(-c3cc(C(CC(=O)O)C(=O)O)cc(-c4ccccc4N)c3O)nc2c1 (stereo unspecified)
- Selectivity ratio (Homo sapiens): 41

Compound: Cc1cccc(NC(=O)Cc2cc(C(CC(=O)O)C(=O)O)cc(-c3nc4cc(C(=N)N)ccc4[nH]3)c2O)c1 (stereo unspecified)
- Ki (Coagulation factor VII): 0.054 µM
- Selectivity ratio (Homo sapiens): 102

Compound: N=C(N)c1ccc2nc(-c3cc(C(CC(=O)O)C(=O)O)cc(-c4ccc(Cl)cc4)c3O)[nH]c2c1 (stereo unspecified)
- Ki (Coagulation factor VII): 0.44 µM

Compound: N=C(N)c1ccc2[nH]c(-c3cc(C(CC(=O)O)C(=O)O)cc(-c4cc(Cl)ccc4Cl)c3O)nc2c1 (stereo unspecified)
- Ki (Coagulation factor VII): 0.25 µM
- Selectivity ratio (Homo sapiens): 35

Compound: N=C(N)c1ccc2[nH]c(-c3cc(C(CC(=O)O)C(=O)O)cc(-c4cccc(OC(F)F)c4)c3O)nc2c1 (stereo unspecified)
- Ki (Coagulation factor VII): 0.12 µM
- Selectivity ratio (Homo sapiens): 51

Compound: Cc1cc(C)cc(-c2cc(C(CC(=O)O)C(=O)O)cc(-c3nc4cc(C(=N)N)ccc4[nH]3)c2O)c1 (stereo unspecified)
- Ki (Coagulation factor VII): 0.029 µM
- Selectivity ratio (Homo sapiens): 1080

Compound: N=C(N)c1ccc2[nH]c(-c3cc(C(CC(=O)O)C(=O)O)cc(-c4ccc(Cl)cc4)c3O)nc2c1 (stereo unspecified)
- Selectivity ratio (Homo sapiens): 2

Compound: Cc1ccc(-c2cc(C(CC(=O)O)C(=O)O)cc(-c3nc4cc(C(=N)N)ccc4[nH]3)c2O)cc1 (stereo unspecified)
- Selectivity ratio (Homo sapiens): 8

Compound: N=C(N)c1ccc2[nH]c(-c3cc(C(CC(=O)O)C(=O)O)cc(-c4cc(N)ccc4O)c3O)nc2c1 (stereo unspecified)
- Ki (Coagulation factor VII): 0.01 µM
- Selectivity ratio (Homo sapiens): 1790

Compound: CC(=O)c1cccc(-c2cc(C(CC(=O)O)C(=O)O)cc(-c3nc4cc(C(=N)N)ccc4[nH]3)c2O)c1 (stereo unspecified)
- Ki (Coagulation factor VII): 0.033 µM
- Selectivity ratio (Homo sapiens): 197

Compound: N=C(N)c1ccc2[nH]c(-c3cc(C(CC(=O)O)C(=O)O)cc(-c4cc(F)cc(F)c4)c3O)nc2c1 (stereo unspecified)
- Selectivity ratio (Homo sapiens): 115

Compound: N=C(N)c1ccc2[nH]c(-c3cc(C(CC(=O)O)C(=O)O)cc(-c4cc(Cl)cc(Cl)c4O)c3O)nc2c1 (stereo unspecified)
- Ki (Coagulation factor VII): 0.014 µM
- Selectivity ratio (Homo sapiens): 421

Compound: N=C(N)c1ccc2[nH]c(-c3cc(C(CC(=O)O)C(=O)O)cc(-c4ccc(O)cc4)c3O)nc2c1 (stereo unspecified)
- Ki (Coagulation factor VII): 0.88 µM
- Selectivity ratio (Homo sapiens): 10

Compound: N=C(N)c1ccc2[nH]c(-c3cc(C(CC(=O)O)C(=O)O)cc(-c4c(O)cc(Cl)cc4Cl)c3O)nc2c1 (stereo unspecified)
- Ki (Coagulation factor VII): 0.025 µM
- Selectivity ratio (Homo sapiens): 192

Compound: CC(=O)Nc1cccc(-c2cc(C(CC(=O)O)C(=O)O)cc(-c3nc4cc(C(=N)N)ccc4[nH]3)c2O)c1 (stereo unspecified)
- Selectivity ratio (Homo sapiens): 118

Compound: COc1ccc(C#N)cc1-c1cc(C(CC(=O)O)C(=O)O)cc(-c2nc3cc(C(=N)N)ccc3[nH]2)c1O (stereo unspecified)
- Ki (Coagulation factor VII): 0.28 µM
- Selectivity ratio (Homo sapiens): 54

Compound: N=C(N)c1ccc2[nH]c(-c3cc(C(CC(=O)O)C(=O)O)cc(-c4cc([N+](=O)[O-])ccc4O)c3O)nc2c1 (stereo unspecified)
- Ki (Coagulation factor VII): 0.006 µM
- Selectivity ratio (Homo sapiens): 8500

Compound: N=C(N)c1ccc2nc(-c3cc(C(CC(=O)O)C(=O)O)cc(-c4ccc(F)c(Cl)c4)c3O)[nH]c2c1 (stereo unspecified)
- Ki (Coagulation factor VII): 0.13 µM

Compound: COc1ccc(F)cc1-c1cc(C(CC(=O)O)C(=O)O)cc(-c2nc3cc(C(=N)N)ccc3[nH]2)c1O (stereo unspecified)
- Ki (Coagulation factor VII): 0.33 µM
- Selectivity ratio (Homo sapiens): 52

Compound: CC(C)c1cccc(-c2cc(C(CC(=O)O)C(=O)O)cc(-c3nc4ccc(C(=N)N)cc4[nH]3)c2O)c1 (stereo unspecified)
- Ki (Coagulation factor VII): 0.076 µM

Compound: N=C(N)c1ccc2[nH]c(-c3cc(C(CC(=O)O)C(=O)O)cc(-c4cc(Cl)cc(Br)c4O)c3O)nc2c1 (stereo unspecified)
- Ki (Coagulation factor VII): 0.009 µM
- Selectivity ratio (Homo sapiens): 398

Compound: N=C(N)c1ccc2[nH]c(-c3cc(C(CC(=O)O)C(=O)O)cc(-c4ccccc4[N+](=O)[O-])c3O)nc2c1 (stereo unspecified)
- Selectivity ratio (Homo sapiens): 25

Compound: N=C(N)c1ccc2[nH]c(-c3cc(C(CC(=O)O)C(=O)O)cc(-c4cccc([N+](=O)[O-])c4)c3O)nc2c1 (stereo unspecified)
- Selectivity ratio (Homo sapiens): 268

Compound: N=C(N)c1ccc2[nH]c(-c3cc(C(CC(=O)O)C(=O)O)cc(-c4cc(Cl)ccc4O)c3O)nc2c1 (stereo unspecified)
- Ki (Coagulation factor VII): 0.0054 µM
- Selectivity ratio (Homo sapiens): 2500

Compound: N=C(N)c1ccc2[nH]c(-c3cc(C(CC(=O)O)C(=O)O)cc(-c4cccc(Cl)c4Cl)c3O)nc2c1 (stereo unspecified)
- Selectivity ratio (Homo sapiens): 44

Compound: N=C(N)c1ccc2[nH]c(-c3cc(C(CC(=O)O)C(=O)O)cc(-c4cc(F)ccc4O)c3O)nc2c1 (stereo unspecified)
- Selectivity ratio (Homo sapiens): 4400

Compound: Cc1ccc(-c2cc(C(CC(=O)O)C(=O)O)cc(-c3nc4ccc(C(=N)N)cc4[nH]3)c2O)cc1 (stereo unspecified)
- Ki (Coagulation factor VII): 0.42 µM

Compound: N=C(N)c1ccc2nc(-c3cc(C(CC(=O)O)C(=O)O)cc(-c4ccccc4N)c3O)[nH]c2c1 (stereo unspecified)
- Ki (Coagulation factor VII): 0.42 µM

Compound: N=C(N)c1ccc2nc(-c3cc(C(CC(=O)O)C(=O)O)cc(-c4cc(F)cc(F)c4)c3O)[nH]c2c1 (stereo unspecified)
- Ki (Coagulation factor VII): 0.068 µM

Compound: CC(=O)Nc1cccc(-c2cc(C(CC(=O)O)C(=O)O)cc(-c3nc4ccc(C(=N)N)cc4[nH]3)c2O)c1 (stereo unspecified)
- Ki (Coagulation factor VII): 0.11 µM

Compound: N=C(N)c1ccc2[nH]c(-c3cc(C(CC(=O)O)C(=O)O)cc(-c4cccc(CO)c4)c3O)nc2c1 (stereo unspecified)
- Selectivity ratio (Homo sapiens): 216
